Source: PubChem
PfM18AAP inh-1 – blocks P. falciparum M18 aspartyl aminopeptidase. recombinant PfM18AAP, H-Glu-NHMec fluorogenic cleavage. inhibition, % at 7.35 µM. 1.2% of 290,000 active. AID 1822;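 active = inhibition above the campaign mean inhibition over all tested compounds plus 3 SD, cut at about 28% in these data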
VIM-2 inh – inhibitors of Pseudomonas aeruginosa VIM-2 metallo-beta-lactamase; purified VIM-2, nitrocefin hydrolysis, epi-absorbance fluorescence; inhibition, % at 5.6 µM; 0.89% of 290,000 active; AID 1527;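 active = inhibition above the mean of all tested compounds plus 3 SD, cutoff set per screening run, cut at about 7.5% in these data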;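 also: red hydrolysis product quenches plate fluorescence so inhibitors raise well fluorescence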
IMP-1 inhibitor – blocks Pseudomonas aeruginosa IMP-1 metallo-beta-lactamase. 0.45% of 290,000 active. purified IMP-1, nitrocefin hydrolysis, epi-absorbance fluorescence. inhibition, % at 5.6 µM;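 active = inhibition above the mean plus 3 SD of all compounds in the same screening run, cut at about 4.5% in these data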
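System: purified IMP-1; amount: IMP-1 0.2 nM before substrate addition; compound: single dose, 5.6 µM; times: 25 °C, 15 min preincubation, 25 min reaction; signal: Epi-absorbance via hydrolysed-nitrocefin quenching of white-plate fluorescence, 480/530 nm, EDTA stop; benchmarks: DMSO with and without IMP-1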
CTSL1 counter-1 – blocks F. hepatica cathepsin L1 in PFM18AAP counter-screen. AID 1906. recombinant F. hepatica cathepsin L1, Z-Leu-Arg-MCA fluorescence. 0.49% of 300,000 active. inhibition, % at 5.96 µM;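 active = inhibition above the mean of all tested compounds plus 3 SD, set per screening campaign, cut at about 17% in these data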
PfM18AAP inh-2 – confirmation of Plasmodium falciparum M18 aspartyl aminopeptidase inhibitors | 28% of 2,400 active | shares compounds with PfM18AAP inh-1 | inhibition, % at 7.35 µM | AID 2170 | recombinant PfM18AAP, H-Glu-NHMec fluorogenic cleavage;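 active = mean inhibition over replicate wells above the hit cutoff set for the earlier primary screen, cut at about 29% in these data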
CTSL1 counter-2 – counter-screen for PFM18AAP inhibitors: confirmation of human cathepsin L inhibitors; AID 2178; shares compounds with PfM18AAP inh-1; purified cathepsin L1, Z-Leu-Arg-MCA fluorescence; inhibition, % at 5.96 µM; 2,400 tested, under 10 active;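 active = average inhibition across replicates above the hit cutoff set in the earlier primary screen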
Target sequence (P07711 whole entry, looked up): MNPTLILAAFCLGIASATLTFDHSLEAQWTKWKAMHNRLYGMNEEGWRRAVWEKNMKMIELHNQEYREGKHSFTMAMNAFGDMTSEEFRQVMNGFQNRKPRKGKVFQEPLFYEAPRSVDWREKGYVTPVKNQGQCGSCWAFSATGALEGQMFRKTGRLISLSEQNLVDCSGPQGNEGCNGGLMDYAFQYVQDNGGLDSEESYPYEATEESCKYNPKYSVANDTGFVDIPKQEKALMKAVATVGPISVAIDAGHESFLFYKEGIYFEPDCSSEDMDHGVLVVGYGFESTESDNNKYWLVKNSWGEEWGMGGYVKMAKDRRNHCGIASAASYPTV
Hits are given with their value; 0 = inactive; - = no result given. Rows were chosen to be rich in hits. Some 2.7% of all compounds tested hit in one or more screens of this group.

SMILES | PfM18AAP inh-1 | VIM-2 inh | IMP-1 inhibitor | CTSL1 counter-1 | PfM18AAP inh-2 | CTSL1 counter-2
CCNc1c(N)c(=O)oc2ccccc12 | 0 | 0 | 0 | 0 | - | -
Cc1nnc(C)c2c(C)n(Cc3ccc4c(c3)OCO4)c(C)c12 | 0 | 0 | 0 | 0 | - | -
O=[N+]([O-])c1ccc(SCc2ccco2)cc1N1CCOCC1 | 0 | 0 | 0 | 0 | - | -
CC(=O)Nc1ccccc1NC(=O)C/C(C)=N/NC(=O)c1ccccn1 | 41 | 0 | 0 | 0 | 0 | 0
O=C(CCN1C(=O)/C(=C\c2cccc(Br)c2)SC1=S)N1CCOCC1 | 0 | 0 | 0 | 0 | - | -
Cc1cccc(NC(=S)Nn2cnnc2)c1C | 72 | 0 | 0 | 0 | 69 | 0
CCN1/C(=C2\C(=O)N(C)C(=S)N2C)C=Cc2cc(OC)ccc21 | 34 | 0 | 0 | 0 | 0 | 0
CSc1ccc(-c2nc3cnccn3c2Nc2ccc3c(c2)OCO3)cc1 | 0 | 0 | 0 | 0 | - | -
Cn1nc(C(=O)NNC(=O)COc2ccccc2)c2ccccc2c1=O | 44 | 0 | 0 | 0 | 32 | 0
Cc1ccccc1NC(=S)Nn1cnnc1 | 73 | 0 | 0 | 0 | 52 | 0
Cc1cccnc1NC(=O)c1ccc2c(c1)OCCO2 | - | - | - | 0 | - | -
Cc1cccc2sc(NNC(=O)c3ccc4c(c3)OCCO4)nc12 | 34 | 0 | 0 | 0 | 0 | 0
CCCNc1c(N)c(=O)oc2ccccc12 | 49 | 0 | 0 | 0 | 0 | 0
CCN(CC)c1ccc(N=Cc2ccc(N(CC)CC)cc2O)cc1 | 42.5 | 0 | 0 | 0 | 0 | 0
COc1ccc(C=O)cc1Cn1ccnc1C | 0 | 0 | 0 | 0 | - | -
CCN(CC)c1ccc(N=C2C(=O)Nc3ccccc32)cc1 | 63 | 0 | 0 | 0 | 0 | 0
Cc1ccc(N2C(=O)c3ccccc3C2C(=O)c2ccc(C)c(C)c2O)cc1 (configuration not stated) | 42 | 0 | 0 | 0 | 0 | 0
Cc1nc2scc(-c3ccco3)c2c(=O)n1/N=C/N(C)C | 0 | 0 | 0 | 0 | - | -
Cc1cc(C)n2nc(CC#N)c(C#N)c2n1 | 0 | 0 | 0 | 0 | - | -
Cc1ccc(COc2cccc3c2CCN(Cc2ccc(F)cc2)C3=O)cc1 | 0 | 0 | 0 | 0 | - | -
Cc1noc(C(=O)Nc2ccc3c(c2)OCO3)c1Cl | 0 | 0 | 0 | 0 | - | -
C=CCc1cccc(/C=N/c2ncn[nH]2)c1O | 57.0 | 0 | 0 | 0 | 43.0 | 0
Cc1ccc2sc(NNC(=O)C3=COCCO3)nc2c1C | 32 | 0 | 0 | 0 | 0 | 0
CCn1c(C)nc2cc(C(=O)N/N=C/c3cccc(OC)c3O)ccc21 | 0 | 0 | 0 | 0 | - | -
CCOc1ccccc1NC(=S)Nn1cnnc1 | 74 | 0 | 0 | 0 | 56 | 0
SMILES | PfM18AAP inh-1 | VIM-2 inh | IMP-1 inhibitor | CTSL1 counter-1 | PfM18AAP inh-2 | CTSL1 counter-2
O=C(O)c1cccc(-c2ccc(/C=N/n3cnnc3)o2)c1 | 31.8 | 11.0 | 0 | 0 | 0 | 0
Clc1ccc2oc(SCc3cccnc3)nc2c1 | 0 | 0 | 0 | 0 | - | -
COc1cc(NS(=O)(=O)c2ccc(NC(=S)NC(=O)COc3ccccc3OC)cc2)nc(OC)n1 | 0 | 0 | 0 | 0 | - | -
O=[N+]([O-])c1cccc(C2CC(c3ccccc3)=NN2c2ccccc2)c1 (configuration not stated) | 0 | 0 | 0 | 0 | - | -
O=C(O)C1CCN(S(=O)(=O)c2ccc(N3CCCC3C(=O)O)c([N+](=O)[O-])c2)CC1 (configuration not stated) | 36.0 | 0 | 0 | 0 | 0 | 0
Nc1c(Cl)cc(-c2[nH]c3cc(C(=O)NCCO)ccc3c(=O)c2O)cc1Cl | 40.2 | 0 | 0 | 0 | 0 | 0
O=C(NC1CCCCC1)c1ccc2c(c1)OCO2 | 0 | 0 | 0 | 0 | - | -
Fc1ccc(-c2n[nH]c(=S)n2CC2CCCO2)cc1 (configuration not stated) | 0 | 0 | 0 | 0 | - | -
COc1ccc(C(=O)Nc2ccc(/C(C)=N/NC(=O)c3ccccc3O)cc2)cc1OC | 36.7 | 0 | 0 | 0 | 0 | 0
CC(=O)NNC(=S)NC(=O)c1cccc([N+](=O)[O-])c1 | 47 | 0 | 0 | 0 | 0 | 0
CC(=O)Nc1ccc(S(=O)(=O)NNc2ccc([N+](=O)[O-])cc2)cc1 | 46 | 0 | 0 | 0 | 0 | 0
COc1cc(C(=O)OCCN2CCOCC2)ccc1O | 0 | 0 | 0 | 0 | - | -
S=C(Nc1cccc(Cl)c1Cl)Nn1cnnc1 | 82.2 | 0 | 0 | 0 | 82.2 | 0
Cc1ccsc1C(=O)NNC(=O)Nc1ccc(Cl)c(Cl)c1 | 41 | 0 | 0 | 0 | 0 | 0
Cc1cc(C)nc(NNC2=CC(=[N+]3CCCC3)CCC2)n1 | 57 | 0 | 0 | 0 | 45 | 0
COc1cc(C)c(NC(=O)C(=S)NCCc2ccccc2)cc1C | 48 | 0 | 0 | 0 | 0 | 0
COc1ccc(C(C(=O)NC(C)(C)C)N(C(=O)CNC(=O)c2cccs2)c2cccnc2)cc1OC (configuration not stated) | 0 | 0 | 0 | 0 | - | -
O=C/C=C/c1coc2ccc3ccccc3c2c1=O | 0 | 0 | 0 | 0 | - | -
COc1ccccc1C(=O)Nc1ccnn1C1CCN(Cc2ncc[nH]2)CC1 | 0 | 0 | 0 | 0 | - | -
COc1ccccc1N1CCN(C(=O)CN(C)S(=O)(=O)c2cc(C)ccc2OC)CC1 | 0 | 0 | 0 | 0 | - | -
CCOc1ccc(NC(=O)Cn2ncc3ccccc32)cc1 | 0 | 0 | 0 | - | - | -
O=C(CCC(=O)N1CCN(c2ccc(O)cc2)CC1)c1cccs1 | 53 | 0 | 0 | 0 | 0 | 0
CC(C)NCC(O)c1ccc(O)c(O)c1 (configuration not stated) | 66 | 0 | 0 | 0 | 51 | 0
COC(=O)c1c(NC(C)=O)sc2c1CCCCC2 | 0 | 0 | 0 | 0 | - | -
Oc1ccc(/C=C/c2cc(O)cc(O)c2)cc1 | 59.0 | 0 | 0 | 0 | 58.5 | 0
SMILES | PfM18AAP inh-1 | VIM-2 inh | IMP-1 inhibitor | CTSL1 counter-1 | PfM18AAP inh-2 | CTSL1 counter-2
CN(C)S(=O)(=O)c1cccc(NC(=S)N/N=C/c2ccc(O)c(O)c2O)c1 | 49 | 0 | 0 | - | 40 | 0
COC(=O)c1c(NC(=S)NNC(=O)c2ccc(Cl)s2)sc(C(=O)N(C)C)c1C | 0 | 0 | 0 | 0 | - | -
Oc1ccc(-c2cn3ccccc3n2)cc1O | 70 | 0 | 0 | 0 | 58 | 0
CN1CC(=O)N2[C@H](c3ccc4c(c3)OCO4)c3[nH]c4ccccc4c3C[C@@H]2C1=O | 0 | 0 | 0 | 0 | - | -
COc1cc(-c2nc3ccccn3c2NCC2CCCO2)ccc1O (configuration not stated) | 32.1 | 0 | 0 | 0 | 34.0 | 0
CCS(=O)(=O)c1cc([N+](=O)[O-])c(Sc2ccccc2NC(C)=O)s1 | 35 | 0 | 0 | 0 | 0 | 0
O=C1ON=C(c2ccccc2)/C1=C/c1ccc(O)c(O)c1 | 60 | 0 | 0 | 0 | 37 | 0
CCCOc1ccc(N2C(=O)CC(N(CCc3ccc(OC)cc3)C(=O)c3ccccc3)C2=O)cc1 (configuration not stated) | 0 | 0 | 0 | 0 | - | -
COCc1[nH]nc2c1C(c1cc(OC)c(O)c(OC)c1)C(C#N)=C(N)O2 (configuration not stated) | 38 | 0 | 0 | 0 | 0 | 0
COCCN(C(=S)Nc1ccc(OC)c(Cl)c1)C1CCN(C(C)C)CC1 | 36 | 0 | 0 | 0 | 0 | 0
